The test system of data set [1] is Trichophyton rubrum LM 237. Put plainly: MIC99 by broth microdilution. In kind it is cell-based. The note with it: LM237, 168 h, read-out: MIC99 T. rubrum. In a few lines:
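T. rubrum was cultured on Sabouraud dextrose agar at 27 °C for one week. Actively growing mycelium was collected into sterile distilled water with broken coverslips as inoculum. Test compound in 5% aqueous DMSO was diluted twofold serially in SDA over 2.0 × 10−1 to 2.4 × 10−5 mg mL−1. Plates were held at 30 °C and scored visually after 7 days. Run in triplicate with solvent blanks; amphotericin B and fluconazole as references.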

A short description of data set [2]: Water thermodynamic solubility by HPLC. Type of data set: physicochemical. Particulars: ultrapure water, 25 °C, thermodynamic from solid.
The conditions of data set [3]: literature value; cited from earlier work.

Values after ≈ are worked out from the molar mass of the structure shown.

For the compound `COC(=O)[C@H](CO)NC(C)=C1C(=O)C=C2Oc3c(C(C)=O)c(O)c(C)c(O)c3[C@@]2(C)C1=O` [(9bR,15S)-1, Methyl (1-((R)-6-acetyl-7,9-dihydroxy-8,9b-dimethyl-1,3-dioxo-3,9b-dihydrodibenzo[b,d]furan-2(1H)-ylidene)ethyl)-L-serinate], in data set [1], the MIC99 (commonly the lowest concentration that inhibits either 99% of growth or 99% of the strains tested, depending on the study) is 450 µM (≈ 200 µg/mL). In addition, the solubility – broadly, the concentration that dissolves in the medium under given conditions – at 24 h in data set [2] is 150 to 4700 µM (≈ 66.8 to 2090 µg/mL).

Consider `CC(=O)c1c(O)c(C)c(O)c2c1OC1=CC(=O)C(=C(C)N[C@@H](CCCNC(=N)N)C(=O)O)C(=O)[C@@]12C` [(9bR,15S)-2, (1-((R)-6-Acetyl-7,9-dihydroxy-8,9b-dimethyl-1,3-dioxo-3,9b-dihydrodibenzo[b,d]furan-2(1H)-ylidene)ethyl)-L-arginine], for which the MIC99 in data set [1] was 400 µM (≈ 200 µg/mL).

Turning to `COC(=O)[C@H](CO)NC(C)=C1C(=O)C=C2Oc3c(C(C)=O)c(O)c(C)c(O)c3[C@]2(C)C1=O` [(9bS,15S)-1, Methyl (1-((S)-6-acetyl-7,9-dihydroxy-8,9b-dimethyl-1,3-dioxo-3,9b-dihydrodibenzo[b,d]-furan-2(1H)-ylidene)ethyl)-L-serinate], the MIC99 in data set [1] is 28 µM (≈ 12.5 µg/mL). The compound further gave a solubility at 24 h in data set [2] of 150 µM (≈ 66.8 µg/mL).

As for `CC(=O)c1c(O)c(C)c(O)c2c1OC1=CC(=O)C(=C(C)N[C@@H](CCCNC(=N)N)C(=O)O)C(=O)[C@]12C` [(9bS,15S)-2, (1-((S)-6-Acetyl-7,9-dihydroxy-8,9b-dimethyl-1,3-dioxo-3,9b-dihydrodibenzo[b,d]furan-2(1H)-ylidene)ethyl)-L-arginine], the MIC99 in data set [1] was found to be 100 µM (≈ 50.1 µg/mL).

Turning to `C[C@@H]1[C@H](O)[C@@H](C)/C=C/C=C/C=C/C=C/C=C/C=C/C=C/[C@H](O[C@@H]2O[C@H](C)[C@@H](O)[C@H](N)[C@@H]2O)C[C@@H]2O[C@](O)(C[C@@H](O)C[C@@H](O)[C@H](O)CC[C@@H](O)C[C@@H](O)CC(=O)O[C@H]1C)C[C@H](O)[C@H]2C(=O)O` [AmB, amphotericin B, reference compound], in data set [1], the MIC99 is above 400 µM.

Consider `OC(Cn1cncn1)(Cn1cncn1)c1ccc(F)cc1F` [FCZ, fluconazole, reference compound], for which the MIC99 in data set [1] is above 200 µM.

Regarding usnic acid [UA], the “Aqueous solubility at 25 °C” value in data set [3] was <0.3 (lit.)[60] mM.
